Source: PubChem BioAssay
MEKK2wt PB1 HTS – modulators of MEK5 binding to wildtype MEKK2, primary screen, biochemical, multiplex bead flow cytometry, Alexa488-MEK5 | Mitogen-activated protein kinase kinase kinase 2 (Homo sapiens), Q9Y2U5 | Alexa488-MEK5 binding to MEKK2 WT; actives lie on both sides | binding response (% of control), % at 10 µM | actives 1.1% (n = 290,000); in the data active means binding response below about 67% or above about 130%; inconclusive means no clear call, values can overlap the other calls; inactive means in between
UCH37 inh – inhibitors of human UCH37 deubiquitinase, primary screen, biochemical, Ub-AMC cleavage, fluorescence; purified proteasome/UCH37; inhibition, % (no concentration beside the values); actives 0.33% (n = 330,000); Ubiquitin carboxyl-terminal hydrolase isozyme L5 (Homo sapiens), Q9Y5K5;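 active means mean inhibition over replicate wells above about 20%, limit read from the data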;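 further: 0% = compound-free wells with enzyme and 100% = wells lacking proteasome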
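system = Proteasome-associated human UCH37 deubiquitinase | amount = 0.15 nM proteasome as dispensed | medium = pH 7.4 Tris-HCl (50 mM) with ovalbumin, ATP-MgCl2, DTT | incubation = 30 min preincubation with enzyme, 25 min cleavage at room temperature | detection = AMC fluorescence 355/460 nm | read-out basis = percent inhibition | controls = no-proteasome and no-compound wells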
MEKK2 mut-MEK5 – MEK5 binding signal on mutant MEKK2 PB1, primary screen, biochemical, multiplex bead flow cytometry, Alexa488-MEK5. percent response, % at 10 µM. actives 0.35% (n = 290,000). AID 1530, 2009. Alexa488-MEK5 binding to MEKK2 mutant; in the data active means percent response above about 24%, passing the limit was not always enough
UBC13 inh – UBC13 polyubiquitin chain formation inhibitors, primary screen, biochemical, TR-FRET, uHTS. inhibition, % at 20 µM. actives 0.47% (n = 330,000). AID 485273, 2010; in the data active means inhibition above about 45%, passing the limit was not always enough; inconclusive means no clear call, values can overlap the other calls
MEKK3 PB1 HTS – modulators of MEKK3-MEK5 PB1 binding, primary screen, biochemical, wildtype MEKK3, multiplex bead flow cytometry, Alexa488-MEK5; Mitogen-activated protein kinase kinase kinase 3 (Homo sapiens), Q99759; bead-based flow cytometry, Alexa488-MEK5 binding to MEKK3; actives lie on both sides; 0 = blocked by unlabeled MEK5, 100 = vehicle; binding response (% of control), % at 10 µM; actives 1.4% (n = 290,000);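 active means binding response more than 3 SD above or below the average of its plate-row segment, actives on both sides; inconclusive means wells at one plate position flagged as instrument error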;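 further: Alexa488 bead fluorescence after subtracting the streptavidin-only scavenger bead signal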
Target sequence (Q99759 whole entry, looked up): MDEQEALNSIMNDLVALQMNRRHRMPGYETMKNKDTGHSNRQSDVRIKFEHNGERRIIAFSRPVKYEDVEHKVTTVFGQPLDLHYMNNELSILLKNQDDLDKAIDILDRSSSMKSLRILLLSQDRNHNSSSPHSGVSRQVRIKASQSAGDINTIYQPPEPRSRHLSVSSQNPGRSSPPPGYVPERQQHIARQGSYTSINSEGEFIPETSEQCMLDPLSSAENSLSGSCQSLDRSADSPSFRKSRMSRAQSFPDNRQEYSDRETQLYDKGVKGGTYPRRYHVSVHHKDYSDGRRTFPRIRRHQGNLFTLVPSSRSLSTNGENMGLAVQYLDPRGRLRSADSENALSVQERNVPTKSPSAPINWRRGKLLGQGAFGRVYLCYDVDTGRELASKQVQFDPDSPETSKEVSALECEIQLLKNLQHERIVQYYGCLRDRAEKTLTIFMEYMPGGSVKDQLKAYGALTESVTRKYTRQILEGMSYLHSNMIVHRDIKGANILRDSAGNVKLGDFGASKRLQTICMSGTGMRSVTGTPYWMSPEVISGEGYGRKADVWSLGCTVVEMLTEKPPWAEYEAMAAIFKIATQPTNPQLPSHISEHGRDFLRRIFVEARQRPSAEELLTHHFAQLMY
Apaf1 inhib – inhibitors of human Apaf-1 apoptosome, primary screen, biochemical, DEVD-Rh110 fluorescence, uHTS | Apoptotic protease-activating factor 1 (Homo sapiens), O14727 | reconstituted apoptosome caspase-3 activity | inhibition, % at 20 µM | actives 0.71% (n = 330,000) | AID 489030, 2010; active means inhibition of at least 40% at 20 µM;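 further: plate controls were DMSO wells for no effect and DEVD-CHO caspase inhibitor wells for full effect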
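Material: reconstituted apoptosome with Apaf-1, cytochrome c, caspase-9, procaspase-3, dATP / Buffer or medium: pH 7.5 Hepes buffer with CHAPS, BSA, DTT / Also added: cytochrome c with DEVD-Rh110 / Schedule: compound with Apaf-1, dATP, procaspase-3 30 min, then 50 min reaction, room temperature / Technique: rhodamine 110 fluorescence at Ex 480/Em 540 nm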
MEKK2wt confirm – modulators of MEK5 binding to wildtype MEKK2, confirmation, biochemical, single concentration, multiplex bead flow cytometry. AID 1892, 2009. Alexa488-MEK5 binding to MEKK2 WT; actives lie on both sides. shares compounds with MEKK3 PB1 HTS. binding response (% of control), % at 10 µM. actives 2.4% (n = 5,900); in the data active means binding response below about 16% or above about 210%; inactive means in between
MEKK2mut-MEK5 – mutant MEKK2 PB1-MEK5 binding signal retest – biochemical, single concentration, multiplex bead flow cytometry, confirmation. shares compounds with MEKK3 PB1 HTS. Alexa488-MEK5 binding to MEKK2 mutant. percent response, % at 10 µM. actives 2% (n = 5,900); in the data active means percent response mostly above about 71%, no sharp cut-off; inactive means mostly below about 38%;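 further: higher means compound restores mutant binding toward wildtype level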
MEKK3-MEK5 inh – MEKK3 wild-type PB1 binding to MEK5, inhibitors, confirmation, biochemical, bead multiplex flow cytometry, single concentration, wildtype | shares compounds with MEKK3 PB1 HTS | actives 1.8% (n = 5,900) | AID 1894, 2009 | Alexa488-MEK5 binding to MEKK3; active compounds read low | binding response (% of control), % at 10 µM;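 active means binding response below 72% of control, or above a set upper limit, though filed actives all read lower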;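 further: 100% = DMSO only wells and 0% = binding blocked by excess unlabeled MEK5; lower values mean stronger disruption of MEK5 binding to MEKK3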
* = called active by the depositor; ? = inconclusive; . = not tested or not shown; ! = repeats disagree; [ ] = dose if it differs, or a comment. A selection: hits, their analogues and other compounds. The true share with any hit is near 3%.

SMILES	MEKK2wt PB1 HTS	UCH37 inh	MEKK2 mut-MEK5	UBC13 inh	MEKK3 PB1 HTS	Apaf1 inhib	MEKK2wt confirm	MEKK2mut-MEK5	MEKK3-MEK5 inh
CCOC(=O)C(NC(=O)Nc1ccc(F)cc1F)(Oc1ccc(F)cc1)C(F)(F)F (stereo not given)	104	2	3	-1	128*	10	105	8	106
CSCCC1NC2(C(=O)Nc3c(C)cc(Cl)cc32)[C@@H]2C(=O)N(C3CCCC3)C(=O)[C@H]12 (stereo not given in full)	95	1	-3	-4	102	20	.	.	.
Cc1csc(NC(=O)C2CCCN(S(=O)(=O)c3cccnc3)C2)n1 (stereo not given)	95	2	-2	3	93	0	.	.	.
O=C1Nc2ccc(C(F)(F)F)cc2N2CCCC12 (stereo not given)	89	.	0	-55	97	38	.	.	.
CN1CCN(CCC(=O)Nc2ccccc2)CC1	91	0	10	-8	91	0	.	.	.
COC(=O)c1ccc(C(=O)Nc2ccc3c(c2)C(=O)NC3=O)cc1	69*[inhibitor]	-30	-5	13	60*[inhibitor]	-11	79	-11	83
O=C(c1ccccc1NS(=O)(=O)c1ccc(F)cc1)N1CCCC1	101	4	-2	5	102	-9	.	.	.
CN1CCN(CC(=O)N2c3ccccc3C(C)(c3ccc(Cl)cc3)CC2(C)C)CC1 (stereo not given)	112	1	27*	19	105	5	111	-1	100
CCN(c1ccccc1)c1nc(=O)c2cccnc2s1	83	-4	-9	8	98	-5	.	.	.
COc1cc(C(=O)NCc2cccc3ccccc23)ccc1OCc1ccccc1	102	1	0	-6	105	27	.	.	.
Cc1ccc2nc(Cl)c(C3CC(c4cccs4)=NN3C(=O)CCC(=O)O)cc2c1 (stereo not given)	103	-5	-1	-4	139*	2	86	0	90
Brc1ccc(N=C/C=C/C=C/Nc2ccc(Br)cc2)cc1	38*	.	140*	5	46*[inhibitor]	-4	48	-30	64*
O=C1Cc2cc(S(=O)(=O)N3CCCCC3)ccc2N1	100	8	4	0	100	9	.	.	.
Cc1ccc(S(=O)(=O)Oc2cccc(/C=N/Nc3ccc(C(=O)O)cc3)c2)cc1	128	.	28	21	132*	-20	105	7	104
COc1cc(S(=O)(=O)N(Cc2cccnc2)Cc2ccco2)ccc1-n1cnnn1	86	-2	-12	-6	80*[inhibitor]	26	149	28	111
CCOc1ccc(C(=O)Nc2ccc(N3CCN(C)CC3)cc2)cc1Br	129	-20	24*	27	100	5	120	13	103
N/C(=N\OC(=O)C(c1ccccc1)c1ccccc1)c1ccccn1	2.0*[inhibitor]	3	1	-1	2.0*[inhibitor]	3	97	-7	99
CCN(CC)C(=O)C(=O)Nc1ccc(F)c(Cl)c1	88	1	-7	0	75*[inhibitor]	-11	103	-1	102
COCCn1c(=O)[nH]c2cc(C(=O)NCCc3ccc(OC)c(OC)c3)ccc2c1=O	91	1	-3	4	93	-8	.	.	.
CCc1nnc(NC(=O)CN2C(=O)/C(=C/c3cc(OC)c(OC)c(OC)c3)SC2=S)s1	95	1	1	-16	159*	9	88	-5	100
O=C(NC1=NCCS1)c1cccc(S(=O)(=O)N2CCc3ccccc32)c1	100	2	-5	3	100	6	.	.	.
O=C(NC1(C(F)(F)F)NC(=O)N(c2ccc(F)cc2)C1=O)c1cccs1 (stereo not given)	111	4	0	12	158*	-14	106	-2	102
COc1ccc(C)cc1NC(=O)c1cc2c(s1)CCC2	106	-1	9	6	99	4	.	.	.
CCN1CCN(CCNC(=O)c2ccc(/C=C3/Sc4ccccc4N(Cc4cccc(Cl)c4)C3=O)cc2)CC1	280*	-10	120*	23	111	28	234*	100*	116
Oc1ccccc1-c1nnc(-c2ccc(C(F)(F)F)cc2)o1	82	-70	-5	4	81*[inhibitor]	13	101	-3	102
SMILES	MEKK2wt PB1 HTS	UCH37 inh	MEKK2 mut-MEK5	UBC13 inh	MEKK3 PB1 HTS	Apaf1 inhib	MEKK2wt confirm	MEKK2mut-MEK5	MEKK3-MEK5 inh
CCN(c1ccccc1)S(=O)(=O)c1cc(NC(=O)COC(=O)C2CC2)ccc1Cl	104	2	6	9	106	2	.	.	.
CC(C)OC(=O)c1c(NC(=O)Cn2cnc([N+](=O)[O-])n2)sc2c1CCCC2	117	6	4	10	116	30	.	.	.
Cc1ccc(-c2ccc(/C=C(\C#N)C(=O)Nc3cc(C)nn3-c3ccccc3)o2)cc1	77	.	0	-26	91	-20	.	.	.
CC(C)Oc1ccc(C2CCC(=O)NC2=O)cc1 (stereo not given)	89	0	-4	2	87	2	.	.	.
Cc1cc(C)c(C#N)c(SCc2ccccc2C)n1	101	2	1	-134	101	12	.	.	.
CCCCC(c1nnnn1CC1CCCO1)N1CCN(c2cccc(C)c2C)CC1 (stereo not given)	109	2	18	-3	104	23	.	.	.
Cc1ccc(-c2nc3ncccn3c2NC2CCCC2)o1	102	-4	4	-6	101	7	.	.	.
Cc1ccc(C(NC(=O)NC(C)c2ccccc2)C(Cl)(Cl)Cl)cc1F (stereo not given)	107	2	21	7	108	-4	.	.	.
O=C(Nc1ccccc1)c1cccc(N2CCCC2=O)c1	77	-1	-16	-8	61*[inhibitor]	-2	107	13	110
CCCCc1nnc(NC(=O)CSc2nc(O)c(-c3ccccc3)c(=O)[nH]2)s1	.	6	533*	3	117	-1	102	0	103
COc1cc(OC)cc(C(=O)Nc2cc(-c3cn4cccnc4n3)ccc2C)c1	103	-393	1	26	103	-9	.	.	.
